Reference: ChEMBL document CHEMBL1268807, “Discovery of small molecule inhibitors of the PH domain leucine-rich repeat protein phosphatase (PHLPP) by chemical and virtual screening” (J Med Chem, 2010)
Activity calls are given as the source filed them. The rule behind the calls is not given here.

Key:
HT-29 (Homo sapiens) = test: Inhibition of PHLPP in human HT29 cells assessed as increase of phosphorylation of Akt on Ser 473 at 100 to 250 uM after 24 hrs by immunoblotting relative to control
[1] = Inhibition of PHLPP in human […] cells assessed as increase of phosphorylation of FoxO1/3alpha on Thr 24/32 at 100 to 250 uM after 24 hrs by immunoblotting; type: cell-based
How it was run: (§1)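 HT29 colon cells kept in DMEM with 5% FBS were given compounds (100 or 250 μM, DMSO vehicle) for 24 h, then lysed on ice. […] Densitometry normalized to actin and expressed relative to control lanes; three experiments, mean ± SEM.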

[2] = Inhibition of PHLPP in human […] cells assessed as increase of phosphorylation of GSK3 alpha/beta on Ser21/9 at 100 to 250 uM after 24 hrs by immunoblotting; type: cell-based
How it was run: as §1

[3] = target: T1, PH domain leucine-rich repeat-containing protein phosphatase 2 (Homo sapiens, UniProt Q6ZVD8); test: Inhibition of PHLPP2 phosphatase domain expressed in Escherichia coli
T1 sequence (Q6ZVD8 whole entry): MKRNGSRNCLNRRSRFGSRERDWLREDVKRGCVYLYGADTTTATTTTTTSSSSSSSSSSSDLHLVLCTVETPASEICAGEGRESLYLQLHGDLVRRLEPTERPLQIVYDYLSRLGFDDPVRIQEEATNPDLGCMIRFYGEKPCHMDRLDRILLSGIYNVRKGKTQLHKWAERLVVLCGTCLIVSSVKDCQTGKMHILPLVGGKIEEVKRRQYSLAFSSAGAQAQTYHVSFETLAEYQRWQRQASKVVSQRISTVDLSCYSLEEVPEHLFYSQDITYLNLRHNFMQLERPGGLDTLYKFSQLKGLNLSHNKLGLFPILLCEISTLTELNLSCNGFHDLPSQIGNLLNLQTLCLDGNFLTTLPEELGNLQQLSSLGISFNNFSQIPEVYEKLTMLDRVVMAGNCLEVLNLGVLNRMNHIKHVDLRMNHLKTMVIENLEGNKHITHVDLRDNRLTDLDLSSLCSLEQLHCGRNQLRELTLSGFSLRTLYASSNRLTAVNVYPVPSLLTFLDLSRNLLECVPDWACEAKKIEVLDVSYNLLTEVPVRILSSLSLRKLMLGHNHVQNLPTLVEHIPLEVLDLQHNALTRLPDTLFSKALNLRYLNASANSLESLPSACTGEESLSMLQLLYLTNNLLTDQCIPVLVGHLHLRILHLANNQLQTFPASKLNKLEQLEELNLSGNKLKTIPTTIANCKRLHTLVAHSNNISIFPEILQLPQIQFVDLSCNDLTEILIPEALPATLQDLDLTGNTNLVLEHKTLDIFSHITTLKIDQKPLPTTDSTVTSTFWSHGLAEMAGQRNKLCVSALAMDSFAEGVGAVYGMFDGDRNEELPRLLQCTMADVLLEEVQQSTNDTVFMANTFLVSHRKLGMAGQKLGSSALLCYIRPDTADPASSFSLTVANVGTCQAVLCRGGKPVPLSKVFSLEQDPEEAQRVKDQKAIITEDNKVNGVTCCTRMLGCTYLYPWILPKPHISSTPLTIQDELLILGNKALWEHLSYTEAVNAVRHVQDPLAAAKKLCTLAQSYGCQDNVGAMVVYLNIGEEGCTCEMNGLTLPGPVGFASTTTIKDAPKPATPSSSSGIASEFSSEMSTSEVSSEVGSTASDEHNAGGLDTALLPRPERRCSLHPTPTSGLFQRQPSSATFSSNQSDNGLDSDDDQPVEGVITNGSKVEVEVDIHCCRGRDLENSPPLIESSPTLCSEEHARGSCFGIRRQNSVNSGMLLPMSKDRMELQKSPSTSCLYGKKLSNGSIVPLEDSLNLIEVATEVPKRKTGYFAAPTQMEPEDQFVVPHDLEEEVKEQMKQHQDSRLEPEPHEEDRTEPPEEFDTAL
How it was run: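 A405 was followed over time, slope taken, no-enzyme background subtracted. Inhibitor at seven concentrations versus DMSO (100%); fit to eq 1, IC50 = −C0 ln(1/2).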

HT20 [4] = test: Inhibition of PHLPP in human […] cells assessed as increase of phosphorylation of FoxO1/3alpha on Thr 24/32 at 100 uM after 24 hrs by immunoblotting; type: cell-based
How it was run: as §1

HT20 [5] = test: Inhibition of PHLPP in human […] cells assessed as increase of phosphorylation of GSK3 alpha/beta on Ser21/9 at 100 uM after 24 hrs by immunoblotting; type: cell-based
How it was run: as §1

HT20 [6] = test: Inhibition of PHLPP in human […] cells assessed as increase of phosphorylation of Akt on Ser 473 at 100 uM after 24 hrs by immunoblotting; type: cell-based
How it was run: as §1

HT-29 = test: Cytotoxicity against human HT-29 cells at 100 uM after 24 hrs; type: cell-based; details: ht-29, 24 h
HT20 [7] = test: Inhibition of PHLPP in human […] cells assessed as increase of phosphorylation of Akt on Ser 473 at 100 to 250 uM after 24 hrs by immunoblotting relative to control; type: cell-based
How it was run: as §1

COS-7 [8] = test: Inhibition of PHLPP expressed in 24 hrs serum starved Cos7 cells assessed as half maximal increase of phosphorylation on Thr308 after 30 mins by immunoblotting; type: cell-based; details: in the assay text read “after 35 mins” for “after 30 mins”
How it was run: (§2)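 COS 7 cells serum-starved 24 h in serum-free DMEM, then exposed 35 min at 37 °C to inhibitor over 4−400 or 3−300 μM; DMSO control. Lysates were immunoblotted for pSer473, pThr308, phospho-Akt-substrate motif, and actin. Densitometry normalized to actin and to DMSO (set to 1), fit to eq 2; four separate experiments, mean ± SEM.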

[9] = target: T2, PH domain leucine-rich repeat-containing protein phosphatase 2 (Homo sapiens) (UniProt Q6ZVD8); details: 10 uM
T2 sequence (whole entry): T1 sequence (Q6ZVD8 whole entry)

[10] = Inhibition of PHLPP expressed in 24 hrs serum starved Cos7 cells assessed as increase of Akt phosphorylation after 30 mins by immunoblotting; details: COS-7
[11] = target: T3, Protein phosphatase 1A (Homo sapiens) (UniProt P35813); test: Inhibition of PP2Calpha at 100 uM
T3 sequence (whole entry): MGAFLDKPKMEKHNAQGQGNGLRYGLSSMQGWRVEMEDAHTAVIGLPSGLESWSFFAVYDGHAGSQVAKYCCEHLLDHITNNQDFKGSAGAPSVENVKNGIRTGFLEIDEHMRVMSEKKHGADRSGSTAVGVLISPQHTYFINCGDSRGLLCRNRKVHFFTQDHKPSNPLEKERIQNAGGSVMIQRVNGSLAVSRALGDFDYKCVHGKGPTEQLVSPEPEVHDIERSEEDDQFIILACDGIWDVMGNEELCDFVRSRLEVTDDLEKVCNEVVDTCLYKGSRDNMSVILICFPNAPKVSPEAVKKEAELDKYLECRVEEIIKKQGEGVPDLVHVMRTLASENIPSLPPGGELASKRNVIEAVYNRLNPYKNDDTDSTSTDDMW
How it was run: (§3)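 PP1, PP2B or PP2Cα phosphatase domain with 8 mM pNPP in each enzyme's optimal buffer. Compound added; activity taken from A405 and expressed relative to DMSO control. At least three experiments, mean ± SEM.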

COS-7 [12] = test: Induction of apoptosis assessed as basal level of apoptotic cells in african green monkey COS7 cells at 50 uM after 24 hrs by trypan blue exclusion assay
[13] = target: T3, Protein phosphatase 1A (Homo sapiens); test: Inhibition of PP2Calpha at 10 uM
How it was run: as §3

COS-7 [14] = test: Inhibition of PHLPP expressed in 24 hrs serum starved Cos7 cells assessed as half maximal increase of phosphorylation of Akt substrate after 30 mins by immunoblotting; type: cell-based; details: in the assay text read “after 35 mins” for “after 30 mins”
How it was run: as §2

[15] = target: Serine/threonine protein phosphatase PP2B-alpha catalytic subunit (Homo sapiens) (UniProt P16298); test: Inhibition of protein phosphatase 2B at 10 uM
How it was run: as §3

[16] = Inhibition of protein phosphatase 1 at 10 uM
How it was run: as §3

[17] = Inhibition of protein phosphatase 1 at 100 uM
How it was run: as §3

SMILES | inhibition (HT-29 (Homo sapiens)) | also measured
Nc1cc(S(=O)(=O)O)cc2cc(S(=O)(=O)O)c(/N=N/c3ccc(S(=O)(=O)c4ccc(/N=N/c5c(O)ccc6cccc(S(=O)(=O)O)c56)cc4)cc3)c(O)c12 | Active | 
O=C(O)c1cc(/N=N/c2ccc(S(=O)(=O)Nc3nccs3)cc2)ccc1O | Active | 
S=C(Nc1ccc2cn[nH]c2c1)Nc1ccc2cn[nH]c2c1 | Active | 
Cc1cc(/N=N/c2ccc(/N=N/c3ccc(O)c(C(=O)O)c3)cc2)c(N)cc1N | Active | inhibition [1]: Active; inhibition [2]: Active; IC50 [3]: 3.75 µM
COc1ccc(NCc2c(O)ccc3ccccc23)cc1 |  | inhibition (HT20 [4]): Active; inhibition (HT20 [5]): Active; inhibition (HT20 [6]): inactive
Nc1nc(SCc2ccccc2)c2ncn(Cc3ccccc3)c2n1 | Active | 
Nc1cc(N)c(/N=N/c2ccc(S(=O)(=O)O)cc2)cc1/N=N/c1ccc(-c2ccc(/N=N/c3ccc(O)c(C(=O)O)c3)cc2)cc1 | Active | 
Cc1ccc(/N=N/c2c(N)c(C)cc(/N=N/c3ccc(/N=N/c4ccc(O)c(C(=O)O)c4)cc3)c2N)c(S(=O)(=O)O)c1 | Active | 
CS(=O)(=O)c1cc2cc(Nc3ccccc3)ccc2c(O)c1/N=N/c1ccc(-c2ccc(/N=N/c3ccc(O)c(C(=O)O)c3)cc2)cc1 | Active | 
COc1cc(NCCC2CCCCN2)c2ncccc2c1 (centres undefined) | Active | inhibition [1]: Active; inhibition [2]: Active; Activity (HT-29): Toxic
COc1ccc2nc3cc(Cl)ccc3c(Nc3ccc(C(=O)O)cc3)c2c1 | Active | inhibition [1]: Active; inhibition [2]: Active
Cc1cc(-c2ccc(/N=N/c3c(S(=O)(=O)O)cc4cc(S(=O)(=O)O)cc(N)c4c3O)c(C)c2)ccc1/N=N/c1cc(S(=O)(=O)O)c2ccccc2c1O | Active | 
CC(=O)Nc1ccc(Nc2cc(S(=O)(=O)O)c(N)c3c2C(=O)c2ccccc2C3=O)cc1 | Active | 
O=C1c2ccccc2-c2cc([N+](=O)[O-])c([N+](=O)[O-])cc21 | Active | 
O=C(O)C1CCCCC1c1c2ccc(=O)c(O)c-2oc2c(O)c(O)ccc12 (centres undefined) | Active | IC50 [3]: 10 µM
O=S(=O)(O)c1ccc(-c2nnc(-c3ccccn3)nc2-c2ccc(S(=O)(=O)O)o2)o1 | Active | 

SMILES | inhibition (HT-29 (Homo sapiens)) | also measured
Cc1cc(/N=N/c2ccc(/N=N/c3ccc(S(=O)(=O)O)cc3)cc2)cc(C(=O)O)c1O | Active | 
Nc1c(/N=N/c2ccc(-c3ccc(/N=N/c4cc(S(=O)(=O)O)c5ccccc5c4N)cc3)cc2)cc(S(=O)(=O)O)c2ccccc12 | Active | 
CS(=O)(=O)c1ccc2c(/N=N/c3ccc(-c4ccc(/N=N/c5ccc(N)c6cc(S(=O)(=O)O)ccc56)cc4)cc3)ccc(N)c2c1 | Active | 
O=C(O)c1c(O)c(/N=N/c2ccc(S(=O)(=O)Nc3nccs3)cc2)cc2ccccc12 | Active | 
C[C@]12CC[C@H]3[C@@H](CCC4=CC(=O)CC[C@@]43C)[C@@H]1CC[C@@H]2C(=O)COS(=O)(=O)c1ccc(Br)cc1 |  | inhibition (HT20 [7]): Active
COc1cc(-c2ccc(/N=N/c3c(S(=O)(=O)O)cc4cc(N)ccc4c3O)c(OC)c2)ccc1/N=N/c1cc(S(=O)(=O)O)c2ccccc2c1O | Active | 
NS(=O)(=O)c1ccc(/N=N/c2ncccc2O)cc1 | Active | 
Nc1c(S(=O)(=O)O)cc(Nc2cccc(S(N)(=O)=O)c2)c2c1C(=O)c1ccccc1C2=O | Active | Activity (COS-7 [8]): 132 µM; inhibition [9]: 80%; IC50 [10]: 30 µM; inhibition [11]: 50%; inhibition [1]: Active; basal apoptotic cells (COS-7 [12]): 12%; inhibition [2]: Active; inhibition [13]: inactive; Activity (COS-7 [14]): 36.4 µM; inhibition [15]: inactive; inhibition [16]: inactive; inhibition [17]: 50%
COc1ccc2nc3cc(Cl)ccc3c(Nc3ccc(C(=O)O)c(O)c3)c2c1 | Active | 
O=C(O)c1c(O)c(/N=N/c2ccc(S(=O)(=O)Nc3ccccn3)cc2)cc2ccccc12 | Active | 
CS(=O)(=O)c1cc2ccc(Nc3ccccc3)cc2c(O)c1/N=N/c1ccc(-c2ccc(/N=N/c3ccc(O)c(C(=O)O)c3)cc2)cc1 | Active | 
CN(C)c1ccc(C(c2ccc(N(C)C)cc2)c2ccc([N+](=O)[O-])cc2)cc1 | Active | 
CN(C)CCOC(=O)c1ccc(N)cc1 | Active | 
NS(=O)(=O)c1ccc(/N=N/c2ccc(O)c(C(=O)O)c2)cc1 | Active | 
COc1cc(/N=N/c2ccc(S(=O)(=O)O)cc2)ccc1/N=N/c1ccc(O)c(C(=O)O)c1 | Active | 
